CHRM4 PAM = CHRM4 positive allosteric modulation. activation, % at 3 µM. CHO-K1 hM4/Gqi5, Fluo-8 calcium fluorescence, ACh EC20; 0% = ACh EC20, 100% = maximal ACh. 0.4% of 360,000 active;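 active = activation above its plate's cutoff, the mean activation of sample wells plus 3 SD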
OXTR potentiate = potentiators of human oxytocin receptor; activation, % at 3 µM; CHO-OTR cells, Fluo-8 calcium fluorescence, potentiator mode; 0% = oxytocin EC15, 100% = EC100; P30559; AID 2445; 0.061% of 320,000 active;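 active = activation above that plate's cutoff, the mean activation of tested compounds plus 3 SD, cut at about 6.6% in these data, passing the limit was not always enough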;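 note: 100% uses oxytocin at 75 nM as the full agonist control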
Target sequence (P30559 whole entry, looked up): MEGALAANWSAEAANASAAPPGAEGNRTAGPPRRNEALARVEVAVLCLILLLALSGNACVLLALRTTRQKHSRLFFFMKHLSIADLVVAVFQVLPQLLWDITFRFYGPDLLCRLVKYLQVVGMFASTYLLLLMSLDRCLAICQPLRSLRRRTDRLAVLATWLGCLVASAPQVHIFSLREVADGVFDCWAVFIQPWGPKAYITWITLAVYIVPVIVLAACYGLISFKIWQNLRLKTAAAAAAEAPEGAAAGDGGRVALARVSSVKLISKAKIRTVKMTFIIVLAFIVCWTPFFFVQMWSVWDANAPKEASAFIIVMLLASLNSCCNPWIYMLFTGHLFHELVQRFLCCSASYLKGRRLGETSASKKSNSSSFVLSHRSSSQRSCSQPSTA
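Material: human OTR in CHO cells. Compound: 3.0 µM, one dose. Timing: compound 6 min at room temperature before oxytocin, 100 s read. Evaluation: % activation of max/min ratio relative to oxytocin controls. Replication: single well per compound, singlicate. Signal: Fluo-8 calcium dye fluorescence.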
OXTR agonist = activates the human oxytocin receptor | P30559 | CHO-OTR cells, Fluo-8 calcium fluorescence; normalized: DMSO 0%, oxytocin 100% | activation, % at 3 µM | 0.32% of 320,000 active;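 active = activation above the mean of all tested compounds plus 3 SD, cutoff set per screening run, cut at about 20% in these data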;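 note: peak over basal fluorescence ratio from a 100 s FLIPR kinetic read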
V1R ag counter = counter-screen for oxytocin receptor agonists: human V1a receptor agonists; P37288; CHO-V1R cells, Fluo-8 calcium fluorescence, agonist mode; 0% DMSO, 100% 3 nM vasopressin; activation, % at 3 µM; 0.25% of 320,000 active;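 active = activation above the mean activation of all tested compounds plus 3 SD, per screening run, cut at about 20% in these data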;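 note: signal is peak over basal fluorescence ratio across a 100 second FLIPR read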
M4 antag = CHRM4 antagonism in calcium assay; 0.73% of 360,000 active; inhibition, % at 3 µM; P08173; CHO-hM4 cells, ACh EC80, Fluo-8 calcium fluorescence;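 active = inhibition above its plate's cutoff, the mean inhibition of sample wells plus 3 SD, cut at about 27% in these data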;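 note: 0% = acetylcholine EC80 with DMSO and 100% = DMSO without agonist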
CHRM4 agonist = agonists of human muscarinic M4 receptor (CHRM4); P08173; CHO-K1 hM4/Gqi5, Fluo-8 calcium fluorescence; vehicle 0%, full acetylcholine response 100%; activation, % at 3 µM; 0.14% of 360,000 active; AID 624127;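 active = activation above the run mean over all test wells plus 3 SD, cut at about 32% in these data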;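 note: peak over basal fluorescence ratio per well then scaled between controls; 0% = DMSO wells and 100% = acetylcholine at EC100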
* = called active by the depositor; . = no result shown; + = active, no number. Rows were chosen to be rich in hits. Some 1.5% of all compounds tested hit in one or more screens of this group.

SMILES	CHRM4 PAM	OXTR potentiate	OXTR agonist	V1R ag counter	M4 antag	CHRM4 agonist
CCOCCCNC(=O)Cn1ncc2c(=O)oc3ccccc3c21	2	-5	0	1	39*	4
CN1CCN(CCC(=O)N2c3ccccc3Sc3ccc(Cl)cc32)CC1	-20	-2	2	0	21	0
CCOc1ccc(NS(=O)(=O)c2ccc(C(=O)N3CC(C)OC(C)C3)cc2)cc1 (stereo unspecified)	-6	-13	58*	51*	3	66*
O=C(NC(=S)NNC(=O)c1cccs1)c1ccccc1	-2	-8	1	2	12	1
Cc1cc2nc3c(=O)[nH]c(=S)[nH]c3nc2cc1NC(=O)C(F)(F)F	-9	-17	55*	80*	-4	12
OC(c1ccccc1)C(Nc1ccccn1)c1ccccc1 (stereo unspecified)	-5	.	.	.	-4	1
Cc1cccc(CSc2nncc(=O)[nH]2)c1	15*	-17	0	-1	-14	1
CC(C)Oc1ccc(N2CC(C(=O)Nc3ccccc3C(=O)NC3CC3)CC2=O)cc1 (stereo unspecified)	-3	-9	-1	0	-14	2
Fc1ccc(Nc2nc(-c3ccncc3)nc3ccccc23)cc1	24*	0	-2	-2	2	2
CCOC(=O)/C(=C\c1cccnc1)C(=O)c1cc(C(C)=O)c(Nc2ccccc2)s1	-3	-12	1	0	46*	5
COCC(C)NC(=O)c1ccc(CN2CCc3ccccc3C2)cc1 (stereo unspecified)	-16	-4	1	2	28*	1
O=C(O)c1cc(S(=O)(=O)N2CCCCC2)ccc1N1CCCC1	-1	-2	1	1	-2	-1
CCCCn1c(N)c(N(CCC(C)C)C(=O)c2ccc3ccccc3c2)c(=O)[nH]c1=O	6	-4	0	0	6	1
O=C(c1cccc(C(F)(F)F)c1)N1CCCCCC1	-1	-6	-1	0	-7	0
COc1ccc(N2CCN(C(=O)CN3CCN(C(c4ccccc4)c4ccccc4)CC3)CC2)cc1	-15	-2	-2	1	28*	0
COc1cc(/C=C2/C(=O)CNC2=O)ccc1O	2	-1	1	1	1	0
CCOC(=O)C1CCCN(c2nc3ccccc3nc2C(C#N)C(=O)OC(C)C)C1 (stereo unspecified)	21*	-1	-1	1	0	2
CCOC(=O)c1ccc(-c2ccc(-c3cc(=O)oc4cc(OC)c(OC)c(OC)c34)cc2)cc1	0	.	.	.	-8	0
CCOc1ccc2noc3c2c1C(=O)c1ccccc1-3	0	-14	59*	75*	2	11
CN1CCC=C(C(=O)N2c3ccccc3Sc3ccc(Cl)cc32)C1	-59	-9	1	2	86*	2
CC1CCC2C(=O)N(c3ccc(NC4CCN(Cc5ccccc5)CC4)c([N+](=O)[O-])c3)C(=O)C2C1 (stereo unspecified)	-59	-4	2	1	29*	4
CS(=O)(=O)N(CC(=O)N1CCc2ccccc2C1)c1ccccc1Br	16*	-13	0	1	22	8
COc1cc(C(=O)NNC(=S)NC(=O)c2ccc(Cl)cc2)cc(OC)c1OC	-9	-13	37*	34*	5	44*
CCOC(=O)N1CCN(C(=O)CSc2nnc(-c3ccccc3OC)o2)CC1	30*	1	-1	1	10	0
O=C(O)CN1C(=O)CSc2ccccc21	7	-9	2	0	-2	1
SMILES	CHRM4 PAM	OXTR potentiate	OXTR agonist	V1R ag counter	M4 antag	CHRM4 agonist
Cc1nc2cc(NC(=O)CCS(=O)(=O)c3ccccc3)ccc2s1	16	-8	0	0	2	6
Cc1cccc(CNS(=O)(=O)c2csc(C(N)=O)c2)c1	0	-9	0	1	-8	1
O=C1C=CC(=O)N1CCCCCCCCCCN1C(=O)C=CC1=O	-3	.	.	.	19	7
CCN(CC)CCn1c(NC(=O)c2ccccc2O)nc2ccccc21	-4	1	0	0	2	6
CS(=O)(=O)N(CC(=O)Nc1ccccc1C(=O)NCCc1ccccc1)c1ccc2c(c1)OCCO2	-14	-11	-1	2	41*	1
O=C1CCCN1CCCNCC(O)c1ccccc1 (stereo unspecified)	5	3	0	0	-6	1
COc1cccc(N=Nc2ccc3cccnc3c2O)c1	-13	-8	5	2	19	43*
O=C(Nc1nnc([C@@H]2C[C@H](O)[C@@H](CO)O2)s1)NC1CCCCC1	13	.	.	.	-15	1
CC1CCN(S(=O)(=O)c2ccc(N=NC3=C(O)CC(C)(C)CC3=O)cc2)CC1	6	-6	0	0	-11	1
COC(=O)c1cc(NC(=O)/C=C/c2ccc3c(c2)OCO3)cc(C(=O)OC)c1	10	-9	-2	2	36*	5
CCOC(=O)CSc1nnc(-c2c[nH]c3ccccc23)o1	-17	.	.	.	100*	-2
N#C/C(=C/c1ccc(N2CCCCC2)o1)C(=O)Nc1ccc(Cl)cc1	-19	-10	197*	225*	45*	170*
CCOC(=O)C1=C[C@@H](C2CCCC2)N(S(=O)(=O)c2ccc([N+](=O)[O-])cc2)[C@H]1c1ccccc1	-18	.	.	.	39*	6
O=C1NC(Cc2ccccc2)c2nc3cc(Cl)ccc3c(=O)n2-c2ncccc21 (stereo unspecified)	1	.	.	.	4	5
COC(=O)c1ccc(N2C(c3ccsc3)=Cc3cc4c(cc3C2CC(=O)c2ccco2)OCO4)cc1 (stereo unspecified)	-14	.	.	.	30*	-1
O=C(CN1C(=O)COc2ccccc21)c1cccc(Cl)c1	-16	-1	-2	-1	31*	0
O=C(CCN1C(=O)S/C(=C\c2ccc(F)cc2)C1=O)Nc1ccc(C(=O)O)c(O)c1	17*	-4	-1	0	-2	1
COC(=O)C(Cc1ccc(OC(=O)c2ccc(C(F)(F)F)cc2)cc1)N1Cc2ccccc2C1=O (stereo unspecified)	-1	-17	10	8	-5	10
Cc1ccc(C)c(NCCCCCCCC(=O)O)c1	-2	.	.	.	-2	1
CCOc1cc(/C=N/NC(=O)c2ccc(CN3CCOCC3)cc2)ccc1OC	1	3	0	1	-3	2
Cn1c(Cc2ccccc2)nnc1SCC(=O)N1CCCCC1	11	-8	1	0	95*	-1
CC(=O)N(C)c1ccc(NC(=O)Nc2ccc(C)c(C)c2)cc1	-11	-12	2	2	31*	19
COc1ccc(C2c3c(ncn(CCCO)c3=N)Oc3ccc4ccccc4c32)cc1 (stereo unspecified)	-9	-9	-1	0	0	19
Cc1ccc(OCC(=O)NCCCNC(=O)c2ccccn2)cc1	-6	-10	0	3	8	2
